According to ChEMBL document CHEMBL1153726, “Synthesis and anticancer activity of sclerophytin-inspired hydroisobenzofurans” (Bioorg Med Chem Lett, 2009):

Key:
Type in all cases: functional
[1] = Growth inhibition of human […] cells after 96 hrs by MTT assay
In short: (§1)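 Tested in the NCI 60-cell-line panel in five-dose format; GI50 and LC50 values reported for each cell line.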

[2] = tested on: SNB-19; assay: Growth inhibition of human SNB19 cells at 1 uM after 96 hrs by MTT assay; set-up: scale not given: the % may be the effect or the level left
[3] = tested on: OVCAR-4; assay: Growth inhibition of human OVCAR4 cells at 10 nM after 96 hrs by MTT assay; set-up: scale not given: the % may be the effect or the level left
[4] = tested on: SK-MEL-2; assay: Growth inhibition of human SK-MEL-2 cells after 96 hrs by MTT assay; conditions: SK-MEL-2, 96 h; in short: as §1
[5] = tested on: HOP-92; assay: Growth inhibition of human HOP92 cells at 10 uM after 96 hrs by MTT assay; set-up: scale not given: the % may be the effect or the level left
[6] = tested on: SK-MEL-28; assay: Growth inhibition of human SK-MEL-28 cells at 100 nM after 96 hrs by MTT assay; set-up: scale not given: the % may be the effect or the level left
[7] = tested on: ACHN; assay: Growth inhibition of human ACHN cells at 1 uM after 96 hrs by MTT assay; set-up: scale not given: the % may be the effect or the level left
[8] = tested on: NCI-H522; assay: Growth inhibition of human NCI-H522 cells at 1 nM after 96 hrs by MTT assay; set-up: scale not given: the % may be the effect or the level left
[9] = tested on: LOX IMVI; assay: Growth inhibition of human LOXIMVI cells at 100 nM after 96 hrs by MTT assay; set-up: scale not given: the % may be the effect or the level left
[10] = Growth inhibition of human Hs 578T cells at 100 nM after 96 hrs by MTT assay; set-up: scale not given: the % may be the effect or the level left
[11] = tested on: OVCAR-3; assay: Growth inhibition of human OVCAR-3 cells at 10 nM after 96 hrs by MTT assay; set-up: scale not given: the % may be the effect or the level left
[12] = tested on: Malme-3M; assay: Growth inhibition of human MALME-3M cells after 96 hrs by MTT assay
In short: (§2)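 Run in the NCI 60 human tumour cell line panel as a five-dose assay. GI50 and LC50 were reported for each cell line.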

[13] = tested on: COLO 205; assay: Growth inhibition of human COLO205 cells at 1 uM after 96 hrs by MTT assay; set-up: scale not given: the % may be the effect or the level left
[14] = tested on: HCT-15; assay: Growth inhibition of human HCT15 cells at 100 nM after 96 hrs by MTT assay; set-up: scale not given: the % may be the effect or the level left
[15] = tested on: HOP-92; assay: Growth inhibition of human HOP92 cells at 100 nM after 96 hrs by MTT assay; set-up: scale not given: the % may be the effect or the level left
[16] = tested on: 786-0; assay: Growth inhibition of human 786-0 cells at 10 nM after 96 hrs by MTT assay; set-up: scale not given: the % may be the effect or the level left
[17] = tested on: U-251; assay: Growth inhibition of human U251 cells at 1 uM after 96 hrs by MTT assay; set-up: scale not given: the % may be the effect or the level left
[18] = tested on: A498; assay: Growth inhibition of human A498 cells at 10 nM after 96 hrs by MTT assay; set-up: scale not given: the % may be the effect or the level left
[19] = tested on: HL-60(TB); assay: Growth inhibition of human HL-60(TB) cells at 1 uM after 96 hrs by MTT assay; set-up: scale not given: the % may be the effect or the level left
[20] = tested on: SF-268; assay: Growth inhibition of human SF268 cells at 10 nM after 96 hrs by MTT assay; set-up: scale not given: the % may be the effect or the level left
[21] = tested on: NCI-H322M; assay: Growth inhibition of human NCI-H322M cells at 100 nM after 96 hrs by MTT assay; set-up: scale not given: the % may be the effect or the level left
[22] = tested on: SW-620; assay: Growth inhibition of human SW620 cells at 1 uM after 96 hrs by MTT assay; set-up: scale not given: the % may be the effect or the level left
[23] = tested on: NCI/ADR-RES; assay: Growth inhibition of human NCI/ADR-RES cells at 10 uM after 96 hrs by MTT assay; set-up: scale not given: the % may be the effect or the level left
[24] = tested on: EKVX; assay: Growth inhibition of human EKVX cells at 1 nM after 96 hrs by MTT assay; set-up: scale not given: the % may be the effect or the level left
[25] = tested on: OVCAR-5; assay: Growth inhibition of human OVCAR5 cells at 1 nM after 96 hrs by MTT assay; set-up: scale not given: the % may be the effect or the level left
[26] = tested on: K562; assay: Growth inhibition of human K562 cells after 96 hrs by MTT assay; conditions: K562, 96 h; in short: as §2
[27] = tested on: SK-MEL-2; assay: Growth inhibition of human SK-MEL-2 cells at 10 nM after 96 hrs by MTT assay; set-up: scale not given: the % may be the effect or the level left
[28] = tested on: Malme-3M; assay: Growth inhibition of human MALME-3M cells at 1 uM after 96 hrs by MTT assay; set-up: scale not given: the % may be the effect or the level left
[29] = tested on: U-251; assay: Growth inhibition of human U251 cells at 1 nM after 96 hrs by MTT assay; set-up: scale not given: the % may be the effect or the level left
[30] = tested on: HT-29; assay: Growth inhibition of human HT-29 cells after 96 hrs by MTT assay; conditions: HT-29, 96 h; in short: as §2
[31] = tested on: EKVX; assay: Growth inhibition of human EKVX cells after 96 hrs by MTT assay; in short: as §2
[32] = tested on: KM12; assay: Growth inhibition of human KM12 cells at 100 nM after 96 hrs by MTT assay; set-up: scale not given: the % may be the effect or the level left
[33] = tested on: SF-268; assay: Growth inhibition of human SF268 cells at 1 nM after 96 hrs by MTT assay; set-up: scale not given: the % may be the effect or the level left
[34] = tested on: TK-10; assay: Growth inhibition of human TK10 cells at 10 nM after 96 hrs by MTT assay; set-up: scale not given: the % may be the effect or the level left
[35] = tested on: MDA-MB-435; assay: Growth inhibition of human MDA-MB-435 cells after 96 hrs by MTT assay; conditions: MDA-MB-435, 96 h; in short: as §2
[36] = Growth inhibition of human Hs 578T cells at 1 nM after 96 hrs by MTT assay; set-up: scale not given: the % may be the effect or the level left
[37] = tested on: UACC-257; assay: Growth inhibition of human UACC257 cells at 10 nM after 96 hrs by MTT assay; set-up: scale not given: the % may be the effect or the level left
[38] = tested on: IGROV-1; assay: Growth inhibition of human IGROV1 cells at 1 nM after 96 hrs by MTT assay; set-up: scale not given: the % may be the effect or the level left
[39] = tested on: SNB-19; assay: Growth inhibition of human SNB19 cells at 100 nM after 96 hrs by MTT assay; set-up: scale not given: the % may be the effect or the level left
[40] = tested on: OVCAR-5; assay: Growth inhibition of human OVCAR5 cells at 1 uM after 96 hrs by MTT assay; set-up: scale not given: the % may be the effect or the level left
[41] = tested on: MCF7; assay: Growth inhibition of human MCF7 cells at 10 uM after 96 hrs by MTT assay; set-up: scale not given: the % may be the effect or the level left
[42] = tested on: K562; assay: Growth inhibition of human K562 cells at 1 uM after 96 hrs by MTT assay; set-up: scale not given: the % may be the effect or the level left
[43] = read-out: LC50 (the source's name)
[44] = read-out: Log10GI50 (converted)
[45] = read-out: Log10LC50 (converted)

SMILES: C=C(C)[C@H]1CC=C(C)C2=CO[C@@H](c3ccccc3F)[C@@H]21
- GI50 ([1]; read-out: GI50): 0.148 µM
- CC50 [1, 43]: 9.36 µM
- GI50 [1, 44]: 0.148 µM
- CC50 [1, 45]: 9.33 µM
- TGI ([1]; read-out: Log10TGI (converted)): 2 µM
- TGI ([1]; read-out: TGI): 2.01 µM
- Activity [2]: 54%
- Activity [3]: 86%
- GI50 ([4]; read-out: GI50): 3.74 µM
- CC50 [4, 43]: 55.2 µM
- GI50 [4, 44]: 3.72 µM
- CC50 [4, 45]: 55 µM
- TGI ([4]; read-out: Log10TGI (converted)): 19.1 µM
- TGI ([4]; read-out: TGI): 19.2 µM
- Activity [5]: 66.62%
- Activity [6]: 93%
- Activity [7]: 39%
- Activity [8]: 82%
- Activity [9]: 79%
- Activity [10]: 67%
- Activity [11]: 88%
- GI50 ([12]; read-out: GI50): 2.78 µM
- CC50 [12, 43]: 43.8 µM
- GI50 [12, 44]: 2.75 µM
- CC50 [12, 45]: 43.7 µM
- TGI ([12]; read-out: Log10TGI (converted)): 15.1 µM
- TGI ([12]; read-out: TGI): 15.1 µM
- Activity [13]: 50%
- Activity [14]: 84%
- Activity [15]: 43%
- Activity [16]: 92%
- Activity [17]: 18%
- Activity [18]: 91%
- Activity [19]: -40%
- Activity [20]: 94%
- Activity [21]: 79%
- Activity [22]: 23%
- Activity [23]: 108.3%
- Activity [24]: 98%
- Activity [25]: 97%
- GI50 ([26]; read-out: GI50): 2.04 µM
- CC50 [26, 43]: 49.3 µM
- GI50 [26, 44]: 2.04 µM
- CC50 [26, 45]: 49 µM
- TGI ([26]; read-out: Log10TGI (converted)): 13.2 µM
- TGI ([26]; read-out: TGI): 13.2 µM
- Activity [27]: 82%
- Activity [28]: 19%
- Activity [29]: 98%
- GI50 ([30]; read-out: GI50): 3.41 µM
- LC50 (50% lethal concentration) ([30]; read-out: LC50): 43.2 µM
- GI50 [30, 44]: 3.39 µM
- LC50 (50% lethal concentration) [30, 45]: 43.7 µM
- TGI ([30]; read-out: Log10TGI (converted)): 15.5 µM
- TGI ([30]; read-out: TGI): 15.6 µM
- GI50 ([31]; read-out: GI50): 3.37 µM
- CC50 [31, 43]: 80.3 µM
- GI50 [31, 44]: 3.39 µM
- CC50 [31, 45]: 79.4 µM
- TGI ([31]; read-out: Log10TGI (converted)): 19.5 µM
- TGI ([31]; read-out: TGI): 19.4 µM
- Activity [32]: 90%
- Activity [33]: 91%
- Activity [34]: 84%
- GI50 ([35]; read-out: GI50): 2.65 µM
- LC50 ([35]; read-out: LC50): 66.3 µM
- GI50 [35, 44]: 2.63 µM
- LC50 [35, 45]: 66.1 µM
- TGI ([35]; read-out: Log10TGI (converted)): 11.5 µM
- TGI ([35]; read-out: TGI): 11.4 µM
- Activity [36]: 83%
- Activity [37]: 90%
- Activity [38]: 91%
- Activity [39]: 88%
- Activity [40]: 126%
- Activity [41]: 93.7%
- Activity [42]: 10%
